The source of these data is ChEMBL document CHEMBL2046305, “Discovery of selective menaquinone biosynthesis inhibitors against Mycobacterium tuberculosis” (J Med Chem, 2012).

Converted amounts (≈) assume the structure as drawn. The source made the active and inactive calls. No cut-off for these calls is given here.

Experiment [1] has as its system Mycobacterium tuberculosis. Nature of the experiment: Antibacterial activity against non-replicating Mycobacterium tuberculosis H37Rv ATCC 27294 by low oxygen recovery assay. The experiment is classed as functional.
The nature of experiment [2]: Inhibition of Mycobacterium tuberculosis MenA using [3H]farnesyl and DHNA as substrate after 2 hrs. The essentials: (§1)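 Membrane fraction from mid-log cultures in 7H9/OADC, washed in saline, sonicated in MOPS pH 8/sucrose/MgCl2/2-mercaptoethanol buffer, spun 15,000 g then 200,000 g; the fraction was the enzyme source. DHNA (500 μM stock), MgCl2, 0.1% CHAPS, Tris pH 8, farnesyl diphosphate (200 μM stock) and inhibitor, 2 h at 37 °C. Quenched with 0.1 M AcOH/MeOH, extracted with hexanes, DMMK measured.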

The subject of experiment [3] is Escherichia coli. Nature of the experiment: Growth inhibition of Escherichia coli Seattle ATCC 25922 at 5 to 10 ug/ml by microplate alamar blue assay in presence of 50 uM VK2. It counts as functional, organism-based. The essentials: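 E. coli grown with inhibitor under anaerobic conditions; rescue tested by supplementing with menaquinone (VK2, 50 μM).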
Experiment [4] relates to Mycobacterium tuberculosis. Nature of the experiment: Antibacterial activity against Mycobacterium tuberculosis H37Rv ATCC 27294 by microplate alamar blue assay. It counts as functional. The essentials:
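Colorimetric microplate assay run under aerobic conditions; growth scored by the colour change of resazurin. Compounds showing at least 90% inhibition in a preliminary screen were retested at lower concentrations to give the MIC.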

Experiment [5] relates to Mycobacterium tuberculosis. In words: Inhibition of Mycobacterium tuberculosis MenA using [3H]farnesyl and DHNA as substrate at 100 uM after 2 hrs. The method, boiled down: as §1
Experiment [6] deals with Staphylococcus aureus. Nature of the experiment: Antibacterial activity against Staphylococcus aureus Seattle 1945 ATCC 25923 by agar plate diffusion method. The experiment is classed as functional.
Experiment [7] relates to Escherichia coli. Nature of the experiment: Growth inhibition of Escherichia coli Seattle ATCC 25922 at 5 to 10 ug/ml by microplate alamar blue assay. The experiment is classed as functional, organism-based.
For experiment [8], the system named is Staphylococcus aureus. In words: Inhibition of Staphylococcus aureus MenA using [3H]farnesyl and DHNA as substrate at 100 uM after 2 hrs. The method, boiled down: as §1

Take `CCCCCC[C@H](O)CN1CCC(COc2ccc(C(=O)c3ccc(Cl)cc3)c(Cl)c2)CC1`: the MIC was 1.43 µg/mL (≈ 2.9 µM) in experiment [1], 1.5 µg/mL (≈ 3.05 µM) in experiment [4] and above 60 µg/mL in the experiment on Staphylococcus aureus [6]. Further, the IC50 in experiment [2] was 3.5 µM. Besides, in the experiment on Escherichia coli [3], the “growth inhibition (GI)” value is “inactive”. For the same compound, in experiment [5], the inhibition result was “Active”. In addition, the “growth inhibition (GI)” value in the experiment with Escherichia coli [7] is “Active”. Further, in the experiment with Staphylococcus aureus [8], the inhibition result is “inactive”.

`CCCC[C@H](O)CN1CCC(COc2cccc(C(=O)c3ccc(Cl)cc3)c2)CC1`: the MIC in experiment [1] was 5.59 µg/mL (≈ 13 µM); in experiment [4], 12.5 µg/mL (≈ 29.1 µM); against Staphylococcus aureus [6], above 60 µg/mL. Further, the IC50 in experiment [2] worked out at 7.5 µM. In addition, the “growth inhibition (GI)” value in the experiment with Escherichia coli [3] is “inactive”. Also, the inhibition result in experiment [5] was “Active”. Further, the “growth inhibition (GI)” value in the experiment with Escherichia coli [7] was “Active”. The inhibition result in the experiment on Staphylococcus aureus [8] is “inactive”.

`CCCCCCC[C@H](O)c1cccc(CN2CCC(COc3cccc(C(=O)c4ccc(Cl)cc4)c3)CC2)c1`: the MIC was 1.88 µg/mL (≈ 3.43 µM) in experiment [1], 12.5 µg/mL (≈ 22.8 µM) in experiment [4] and above 60 µg/mL in the experiment with Staphylococcus aureus [6]. The compound further returned an IC50 in experiment [2] of 25 µM. The “growth inhibition (GI)” value with Escherichia coli [3] is “inactive”. The inhibition result in experiment [5] is “Active”. In addition, the “growth inhibition (GI)” value in the experiment on Escherichia coli [7] is “Active”. The inhibition result with Staphylococcus aureus [8] was “inactive”.

On to `CCCCCCC[C@H](O)c1cccc(CN2CCC(COc3ccc(/C(=N\OC)c4ccc(Cl)cc4)c(Cl)c3)CC2)c1`, for which the MIC in experiment [1] is 5.54 µg/mL (≈ 9.06 µM); in experiment [4], 12.5 µg/mL (≈ 20.4 µM); in the experiment with Staphylococcus aureus [6], above 60 µg/mL. For the same compound, in experiment [2], the half-maximal inhibitory concentration (IC50) is 20 µM. Besides, the “growth inhibition (GI)” value in the experiment with Escherichia coli [3] is “inactive”. For the same compound, in experiment [5], the inhibition result was “Active”. Also, the “growth inhibition (GI)” value with Escherichia coli [7] is “Active”. For the same compound, in the experiment with Staphylococcus aureus [8], the inhibition entry is “inactive”.

For the compound `CCCCCCC[C@@H](OC(N)=O)c1cccc(CN2CCC(COc3ccc(C(=O)c4ccc(Cl)cc4)c(Cl)c3)CC2)c1`, the results for the MIC (in experiment [1]; in experiment [4]; in the experiment with Staphylococcus aureus [6]) were 4.93 µg/mL (≈ 7.88 µM), 12.5 µg/mL (≈ 20 µM) and above 60 µg/mL, respectively. The same compound registered an IC50 in experiment [2] of 20 µM. Further, the “growth inhibition (GI)” value with Escherichia coli [3] is “inactive”. Also, the inhibition result in experiment [5] is “Active”. Besides, the “growth inhibition (GI)” value in the experiment with Escherichia coli [7] is “Active”. In the experiment on Staphylococcus aureus [8], the inhibition entry is “inactive”.

Turning to `COc1ccc(CCN[C@H](CO)c2cccc(COc3cccc(C(=O)c4ccc(Cl)cc4)c3)c2)cc1`, the results for the minimum inhibitory concentration (MIC) (in experiment [1]; in experiment [4]; in the experiment with Staphylococcus aureus [6]) were 3 µg/mL (≈ 5.81 µM), 12.5 µg/mL (≈ 24.2 µM) and above 60 µg/mL, respectively. For the same compound, in experiment [2], 17 µM corresponded to half-maximal inhibition (IC50). For the same compound, the “growth inhibition (GI)” value in the experiment with Escherichia coli [3] was “inactive”. In addition, the inhibition entry in experiment [5] is “Active”. Besides, the “growth inhibition (GI)” value with Escherichia coli [7] was “Active”. For the same compound, in the experiment on Staphylococcus aureus [8], the inhibition entry is “inactive”.

In the case of `CCCC[C@@H](O)CN1CCC(COc2ccc(C(=O)c3ccc(Cl)cc3)c(Cl)c2)CC1`, the values for the MIC (in experiment [1]; in experiment [4]; against Staphylococcus aureus [6]) were 2.85 µg/mL (≈ 6.14 µM), 6.25 µg/mL (≈ 13.5 µM) and above 60 µg/mL, respectively. Further, half-maximal inhibition in experiment [2] (IC50) required 7.5 µM. Further, the “growth inhibition (GI)” value with Escherichia coli [3] is “inactive”. In experiment [5], the inhibition result is “Active”. The “growth inhibition (GI)” value with Escherichia coli [7] is “Active”. For the same compound, in the experiment with Staphylococcus aureus [8], the inhibition result is “inactive”.

Regarding `CCCCCC[C@@H](CN1CCC(COc2ccc(/C(=N\OC)c3ccc(Cl)cc3)c(Cl)c2)CC1)OC(N)=O`, the MIC in experiment [1] was 1.4 µg/mL (≈ 2.48 µM); in experiment [4], 1.5 µg/mL (≈ 2.66 µM); in the experiment with Staphylococcus aureus [6], above 60 µg/mL. Further, the IC50 in experiment [2] was determined as 1.5 µM. Also, the “growth inhibition (GI)” value in the experiment on Escherichia coli [3] was “inactive”. In addition, the inhibition entry in experiment [5] is “Active”. The “growth inhibition (GI)” value with Escherichia coli [7] was “Active”. Also, the inhibition entry in the experiment on Staphylococcus aureus [8] was “inactive”.

In experiment [4], `CO[C@H]1/C=C/O[C@@]2(C)Oc3c(C)c(O)c4c(O)c(c(/C=N/N5CCN(C)CC5)c(O)c4c3C2=O)NC(=O)/C(C)=C\C=C\[C@H](C)[C@H](O)[C@@H](C)[C@@H](O)[C@@H](C)[C@H](OC(C)=O)[C@@H]1C` [RIFAMPIN] returned an MIC of 0.07 µg/mL (≈ 0.0851 µM).

Consider `CCCCCCC[C@@H](O)c1cccc(CN2CCC(COc3cccc(C(=O)c4ccc(Cl)cc4)c3)CC2)c1`, for which the MIC in experiment [1] is 1.46 µg/mL (≈ 2.66 µM); in experiment [4], 12.5 µg/mL (≈ 22.8 µM); in the experiment with Staphylococcus aureus [6], above 60 µg/mL. In experiment [2], half-maximal inhibition (IC50) required 20 µM. In addition, in the experiment with Escherichia coli [3], the “growth inhibition (GI)” value was “inactive”. The inhibition entry in experiment [5] was “Active”. Besides, the “growth inhibition (GI)” value in the experiment with Escherichia coli [7] was “Active”. In the experiment with Staphylococcus aureus [8], the inhibition result was “inactive”.

Regarding `CCCC[C@H](O)CN1CCC(COc2ccc(C(=O)c3ccc(Cl)cc3)c(Cl)c2)CC1`, the values for the MIC (in experiment [1]; in experiment [4]; against Staphylococcus aureus [6]) were 1.43 µg/mL (≈ 3.08 µM), 1.5 µg/mL (≈ 3.23 µM) and above 60 µg/mL, respectively. Besides, the half-maximal inhibitory concentration (IC50) in experiment [2] is 4.5 µM. Besides, the “growth inhibition (GI)” value in the experiment on Escherichia coli [3] was “inactive”. Moreover, the inhibition result in experiment [5] was “Active”. For the same compound, in the experiment on Escherichia coli [7], the “growth inhibition (GI)” value is “Active”. Moreover, in the experiment on Staphylococcus aureus [8], the inhibition entry is “inactive”.

`CCCCCCC[C@@H](O)c1cccc(CN2CCC(COc3ccc(C(=O)c4ccc(Cl)cc4)c(Cl)c3)CC2)c1`: the MIC is 1.46 µg/mL (≈ 2.51 µM) in experiment [1], 12.5 µg/mL (≈ 21.5 µM) in experiment [4] and above 60 µg/mL in the experiment on Staphylococcus aureus [6]. The compound also gave an IC50 in experiment [2] of 15 µM. Also, the “growth inhibition (GI)” value in the experiment with Escherichia coli [3] was “inactive”. Besides, the inhibition result in experiment [5] was “Active”. The “growth inhibition (GI)” value with Escherichia coli [7] was “Active”. Moreover, in the experiment on Staphylococcus aureus [8], the inhibition result was “inactive”.

With `CCCC[C@@H](O)CN1CCC(COc2cccc(C(=O)c3ccc(Cl)cc3)c2)CC1`, the figures for the MIC (in experiment [1]; in experiment [4]; against Staphylococcus aureus [6]) were 4.91 µg/mL (≈ 11.4 µM), 6.2 µg/mL (≈ 14.4 µM) and above 60 µg/mL, respectively. The compound also gave an IC50 in experiment [2] of 17 µM. Besides, the “growth inhibition (GI)” value in the experiment with Escherichia coli [3] was “inactive”. Further, the inhibition result in experiment [5] is “Active”. Further, the “growth inhibition (GI)” value in the experiment with Escherichia coli [7] is “Active”. The inhibition entry in the experiment with Staphylococcus aureus [8] is “inactive”.

`CCCCCC[C@@H](CN1CCC(COc2cccc(C(=O)c3ccc(Cl)cc3)c2)CC1)OC(N)=O`: the MIC in experiment [1] was 2.94 µg/mL (≈ 5.87 µM); in experiment [4], 12.5 µg/mL (≈ 24.9 µM); against Staphylococcus aureus [6], above 60 µg/mL. For the same compound, the midpoint of inhibition in experiment [2], the IC50, lay at 9 µM. Besides, the “growth inhibition (GI)” value in the experiment with Escherichia coli [3] is “inactive”. The inhibition entry in experiment [5] is “Active”. In the experiment on Escherichia coli [7], the “growth inhibition (GI)” value is “Active”. Further, the inhibition entry with Staphylococcus aureus [8] was “inactive”.

As for `CCCCCCC[C@@H](O)c1cccc(CN2CCC(COc3cccc(/C(=N\OC)c4ccc(Cl)cc4)c3)CC2)c1`, the values for the MIC (in experiment [1]; in experiment [4]; with Staphylococcus aureus [6]) were 1.43 µg/mL (≈ 2.48 µM), 6.25 µg/mL (≈ 10.8 µM) and above 60 µg/mL, respectively. This compound also came in with an IC50 in experiment [2] of 15 µM. Further, the “growth inhibition (GI)” value in the experiment on Escherichia coli [3] was “inactive”. Also, the inhibition result in experiment [5] is “Active”. The “growth inhibition (GI)” value in the experiment with Escherichia coli [7] is “Active”. Moreover, the inhibition entry in the experiment with Staphylococcus aureus [8] is “inactive”.

Regarding `CCCCCCC[C@@H](OC(N)=O)c1cccc(CN2CCC(COc3cccc(C(=O)c4ccc(Cl)cc4)c3)CC2)c1`, the MIC was 4.93 µg/mL (≈ 8.34 µM) in experiment [1], 12.5 µg/mL (≈ 21.1 µM) in experiment [4] and above 60 µg/mL in the experiment with Staphylococcus aureus [6]. This compound came in with an IC50 in experiment [2] of 15 µM. For the same compound, the “growth inhibition (GI)” value in the experiment on Escherichia coli [3] is “inactive”. The inhibition entry in experiment [5] was “Active”. Moreover, the “growth inhibition (GI)” value with Escherichia coli [7] is “Active”. Besides, the inhibition entry in the experiment with Staphylococcus aureus [8] was “inactive”.

As to `NNC(=O)c1ccncc1` [ISONIAZID], the MIC in experiment [1] was above 128 µg/mL; in experiment [4], 0.03 µg/mL (≈ 0.219 µM).
